The structures appear in SMILES notation. pIC50: −log10 of the molar value. A value given as a limit tells only on which side of the number the result lay.

For one experiment, the system named is MGC-803. The experiment can be described thus: Antiproliferative activity against human MGC-803 cells assessed as reduction in cell viability incubated for 48 hrs by MTT assay. The experiment is classed as functional, cell-based. Particulars: MGC-803, 48 h. The method, boiled down: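 MTT assay. Compound added 24 h after seeding and left for 48 h. MTT was then added for 4 h at 37 °C, formazan dissolved in DMSO and absorbance read at 490 nm. IC50 calculated from three independent experiments.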
A general note: Formazan colour is commonly taken as a measure of viable cells.

Another experiment has as its system HCT-116. The experiment can be described thus: Antiproliferative activity against human HCT-116 cells assessed as reduction in cell viability incubated for 48 hrs by MTT assay. The class given is functional, cell-based. The following applies: HCT-116, 48 h. The method, boiled down:
(§1)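 MTT assay. 5,000 cells per well in RPMI-1640 with 10% FBS and penicillin/streptomycin at 37 °C, 5% CO2. Compound added 24 h after seeding and left for 48 h. MTT was then added for 4 h at 37 °C, formazan dissolved in DMSO and absorbance read at 490 nm. IC50 calculated from three independent experiments.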

Another experiment relates to PC-3. The experiment can be described thus: Antiproliferative activity against human PC-3 cells assessed as reduction in cell viability incubated for 48 hrs by MTT assay. The class given is functional, cell-based. Particulars: PC-3, 48 h. The method, boiled down:
as §1

The nature of experiment [1]: Inhibition of tubulin (unknown origin). Details: species or system Homo sapiens.
Experiment [2] has as its system MGC-803/PTX (Homo sapiens). In words: Cytotoxicity against human MGC-803/PTX cells assessed as reduction in cell viability at 15 nM incubated for 48 hrs by MTT assay relative to control.

Turning to `COc1ccc(CN(C(=O)CSc2nc3ccccc3s2)c2cc(OC)c(OC)c(OC)c2)cc1N=[N+]=[N-]`, the pIC50 was 6.73 in the experiment with MGC-803, 5.54 with HCT-116 and 4.84 in the experiment with PC-3.
On the same counts, the results for `COc1cc(N(Cc2ccc(Cl)cc2)C(=O)CSc2nc3ccccc3s2)cc(OC)c1OC` are under 4.10, 4.22 and under 4.10.
On the same counts, the results for `COc1cc(N(Cc2ccccc2)C(=O)CSc2nc3ccccc3s2)cc(OC)c1OC` are 4.35, 4.26 and 4.27.
In the same order, the values of `COc1cc2c(c(OC)c1OC)-c1ccc(OC)c(=O)cc1[C@@H](NC(C)=O)CC2` [COLCHICINE] are 6.97, 6.89 and 6.47.
On to `COc1cc(CN(C(=O)CSc2nc3ccccc3s2)c2cc(OC)c(OC)c(OC)c2)cc(OC)c1OC`, for which the negative logarithm of the IC50 (pIC50) with MGC-803 is 4.34; in the experiment on HCT-116, 4.19; in the experiment on PC-3 it was under 4.10.
As for `COc1ccc(CN(C(=O)CSc2nc3ccccc3s2)c2cc(OC)c(OC)c(OC)c2)cc1F`, the figures for the pIC50 with MGC-803, in the experiment on HCT-116 and in the experiment on PC-3 were 6.38, 5.74 and 4.70, respectively.
In the same order, the values of `COc1ccc(CN(C(=O)CSc2nc3ccccc3s2)c2cc(OC)c(OC)c(OC)c2)cc1` are 6.79, 6.37 and 5.07.
In the same order, the values of `COc1cc(N(Cc2ccc(F)cc2)C(=O)CSc2nc3ccccc3s2)cc(OC)c1OC` are under 4.10, 4.22 and 4.29.
On the same counts, the results for `COc1cc(N(Cc2ccc(Br)cc2)C(=O)CSc2nc3ccccc3s2)cc(OC)c1OC` are 4.32, 4.20 and under 4.10.
On to `COc1ccc(CN(C(=O)CSc2nc3ccccc3s2)c2cc(OC)c(OC)c(OC)c2)cc1[N+](=O)[O-]`, for which the figures for the pIC50 with MGC-803, with HCT-116 and with PC-3 were 6.17, 5.89 and 4.58, respectively.
In experiment [1], `COc1cc(N2C(=O)[C@H](c3cccs3)[C@H]2c2cccc(N=[N+]=[N-])c2)cc(OC)c1OC` showed a pIC50 of 5.65.
Regarding `COc1ccc(CN(C(=O)CSc2nc3ccccc3s2)c2cc(OC)c(OC)c(OC)c2)cc1C`, the pIC50 with MGC-803 is 5.20; in the experiment on HCT-116, 4.77; in the experiment with PC-3 it was 4.46.
On the same counts, the results for `COc1ccc(/C=C\c2cc(OC)c(OC)c(OC)c2)cc1OP(=O)(O)O` [FOSBRETABULIN] are 7.70, 7.38 and 7.48.
In the same order, the values of `COc1ccc(CN(C(=O)CSc2nc3ccccc3s2)c2cc(OC)c(OC)c(OC)c2)cc1Br` are 6.07, 5.34 and 4.80.
In the same order, the values of `COc1ccc(CN(C(=O)CSc2nc3cc(Br)ccc3s2)c2cc(OC)c(OC)c(OC)c2)cc1O` are 6.43, 5.47 and 5.09.
With `COc1ccc(CN(C(=O)CSc2nc3ccccc3s2)c2cc(OC)c(OC)c(OC)c2)cc1C(F)(F)F`, the negative logarithm of the IC50 (pIC50) with MGC-803 is 4.60; with HCT-116, under 4.10; with PC-3, under 4.10.
As to `COc1ccc(CN(C(=O)CSc2nc3c(C)cccc3s2)c2cc(OC)c(OC)c(OC)c2)cc1O`, the pIC50 was 6.31 in the experiment with MGC-803, 6.07 with HCT-116 and 4.91 in the experiment on PC-3.
On the same counts, the results for `COc1ccc2nc(SCC(=O)N(Cc3ccc(OC)c(O)c3)c3cc(OC)c(OC)c(OC)c3)sc2c1` are 7.15, 6.45 and 5.39.
On the same counts, the results for `COc1ccc(CN(C(=O)CSc2nc3cc(Cl)ccc3s2)c2cc(OC)c(OC)c(OC)c2)cc1O` are 7.07, 6.37 and 4.95.
In the same order, the values of `COc1ccc(CN(C(=O)CSc2nc3ccccc3s2)c2cc(OC)c(OC)c(OC)c2)cc1OC` are 4.47, 4.47 and under 4.10.
For `COc1cc(N(Cc2ccc(C)cc2)C(=O)CSc2nc3ccccc3s2)cc(OC)c1OC`, the negative logarithm of the IC50 (pIC50) is 4.27 with MGC-803, under 4.10 in the experiment with HCT-116 and under 4.10 with PC-3.
`CC(=O)O[C@H]1C(=O)[C@@]2(C)[C@H]([C@H](OC(=O)c3ccccc3)[C@]3(O)C[C@H](OC(=O)[C@H](O)[C@@H](NC(=O)c4ccccc4)c4ccccc4)C(C)=C1C3(C)C)[C@]1(OC(C)=O)CO[C@@H]1C[C@@H]2O` [PACLITAXEL]: in experiment [2], the inhibition at 0.015 µM was under 15%.
In the case of `COc1ccc(CN(C(=O)CSc2nc3ccccc3s2)c2cc(OC)c(OC)c(OC)c2)cc1N`, the negative logarithm of the IC50 (pIC50) with MGC-803 is 7.08; with HCT-116, 6.31; in the experiment with PC-3 it was 5.12.

As usually defined, the pIC50 is the IC50 on a negative log10 scale, so that one unit is a factor of ten. As usually defined, the inhibition is the percentage by which the read-out fell short of the control.

These data come from ChEMBL document CHEMBL4765386, “Discovery of tertiary amide derivatives incorporating benzothiazole moiety as anti-gastric cancer agents in vitro via inhibiting tubulin polymerization and activating the Hippo signaling pathway” (Eur J Med Chem, 2020).
